Experiment [1] deals with MCF7. Briefly: Cytostatic activity against human MCF7 cells at 20 uM after 72 hrs by crystal violet staining method relative to control. The class given is functional. The essentials: (§1)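 Single-concentration growth inhibition in MCF-7 and MDA-MB 231 cells at 10 and 20 µM after 72 h, given as corrected treated/control percentage (T/C_corr %).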
Experiment [2] relates to MDA-MB-231. Briefly: Cytostatic activity against human MDA-MB-231 cells at 20 uM after 72 hrs by crystal violet staining method relative to control. The experiment is classed as functional. Summed up: as §1
Experiment [3] concerns MCF7. Briefly: Antiproliferative activity against human MCF7 cells after 72 hrs by crystal violet staining method. The experiment is classed as functional, cell-based. The settings on record: for IC50: MCF7, 72 h. The essentials: (§2)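 Cells seeded at a known number in 96-well plates and exposed to increasing compound concentrations for 72 h; IC50 taken from the concentration–growth-inhibition data.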

Experiment [4] concerns MDA-MB-231. Briefly: Antiproliferative activity against human MDA-MB-231 cells after 72 hrs by crystal violet staining method. The experiment is classed as functional, cell-based. The settings on record: for IC50: MDA-MB-231, 72 h. Summed up: as §2
Experiment [5] has as its system HT-29. Briefly: Antiproliferative activity against human HT-29 cells after 72 hrs by crystal violet staining method. The settings on record: for IC50: HT-29, 72 h. The experiment is classed as functional, cell-based. Summed up: as §2
In experiment [6] the test system is MCF7. Briefly: Ratio of scopoletin IC50 to compound IC50 for human MCF7 cells. The experiment is classed as functional.
For experiment [7], the system named is MDA-MB-231. Briefly: Ratio of scopoletin IC50 to compound IC50 for human MDA-MB-231 cells. The class given is functional.
The test system of experiment [8] is HT-29. Briefly: Ratio of scopoletin IC50 to compound IC50 for human HT-29 cells. The class given is functional.
Experiment [9] deals with MCF7. Description: Antiproliferative activity against human MCF7 cells at 1.25 to 20 uM up to 144 hrs by crystal violet staining method. The class given is functional, cell-based. Summed up: (§3)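 Time course at 1.25, 2.5, 5, 10 and 20 µM, with growth inhibition read as corrected treated/control percentage (T/C_corr %) at several incubation times over about 140 h.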
The test system of experiment [10] is HT-29. Description: Antiproliferative activity against human HT-29 cells at 1.25 to 20 uM up to 144 hrs by crystal violet staining method. The experiment is classed as functional, cell-based. The essentials: as §3
The test system of experiment [11] is MDA-MB-231. Briefly: Induction of apoptosis in human MDA-MB-231 cells assessed as caspase3 activation at 10 uM after 24 hrs by fluorescence detection assay. The experiment is classed as functional, cell-based.
A further experiment has as its system U2OS. Description: Induction of apoptosis in human U2OS cells assessed as caspase3 activation at 10 uM after 24 hrs by fluorescence detection assay. The class given is functional, cell-based.
The test system of experiment [12] is MCF7. Briefly: Antiproliferative activity against human MCF7 cells at 20 uM after 72 hrs by crystal violet staining method relative to control. The experiment is classed as functional. Summed up: as §1
Experiment [13] has as its system MDA-MB-231. Description: Antiproliferative activity against human MDA-MB-231 cells at 20 uM after 72 hrs by crystal violet staining method relative to control. The experiment is classed as functional. The essentials: as §1
The test system of experiment [14] is MCF7. Description: Cytocidal activity against human MCF7 cells at 20 uM after 72 hrs by crystal violet staining method relative to control. The class given is functional. The essentials: as §1
The test system of experiment [15] is MDA-MB-231. Briefly: Cytocidal activity against human MDA-MB-231 cells at 20 uM after 72 hrs by crystal violet staining method relative to control. The class given is functional. The essentials:
as §1

Experiment [16] deals with MCF7. Briefly: Cytocidal activity against human MCF7 cells at 10 uM after 72 hrs by crystal violet staining method. The experiment is classed as functional, cell-based. Summed up: as §1
Experiment [17] relates to MDA-MB-231. Briefly: Cytocidal activity against human MDA-MB-231 cells at 10 uM after 72 hrs by crystal violet staining method. The class given is functional, cell-based. Summed up: as §1

Activity calls are given as the source filed them. The calls are words filed in the database; no cut-off is given here.

This is an account of results in ChEMBL document CHEMBL2057147, “Synthesis and in vitro antitumor activity of novel scopoletin derivatives” (Bioorg Med Chem Lett, 2012).

On to `COc1cc2cc(NC(C)=O)c(=O)oc2cc1OCC(=O)Nc1ccc(C(C)(C)C)cc1`, for which the T/C in the experiment on MCF7 [1] and with MDA-MB-231 [2] was 0% each time. The IC50 (commonly the concentration that inhibits the measured activity by half) was 3.9 µM with MCF7 [3], 4.5 µM in the experiment with MDA-MB-231 [4] and 4.3 µM in the experiment on HT-29 [5]. The “Ratio IC50” value in the experiment on MCF7 [6], in the experiment on MDA-MB-231 [7] and in the experiment on HT-29 [8] was 12 each time. The result with MCF7 [9] and in the experiment on HT-29 [10] was Active. The result with MDA-MB-231 [11] and in the experiment on U2OS was inactive.
Turning to `COc1ccccc1NC(=O)COc1cc2oc(=O)c(NC(C)=O)cc2cc1OC`, the T/C with MCF7 [12] and with MDA-MB-231 [13] was less than 50% in each case. In addition, the IC50 is 17.9 µM with MCF7 [3], 14.7 µM in the experiment with MDA-MB-231 [4] and 19.1 µM in the experiment on HT-29 [5].
As to `COc1cc2ccc(=O)oc2cc1O` [SCOPOLETIN], the half-maximal inhibitory concentration (IC50) in the experiment on MCF7 [3], in the experiment on MDA-MB-231 [4] and with HT-29 [5] was more than 100 µM throughout.
As to `COc1ccc(NC(=O)COc2cc3oc(=O)c(NC(C)=O)cc3cc2OC)cc1OC`, the T/C in the experiment on MCF7 [12] and in the experiment on MDA-MB-231 [13] was less than 50% in each case. The values for the half-inhibitory concentration (IC50) in the experiment with MCF7 [3], in the experiment with MDA-MB-231 [4] and in the experiment on HT-29 [5] were 14.9 µM, 8.4 µM and more than 20 µM, respectively.
With `COc1cc2ccc(=O)oc2cc1OCC(=O)Nc1ccc(C(C)(C)C)cc1`, the T/C in the experiment with MCF7 [14] and in the experiment on MDA-MB-231 [15] was less than 0% throughout. Besides, the 50% inhibitory concentration (IC50) was determined as 10.1 µM with MCF7 [3], 8.1 µM with MDA-MB-231 [4] and 19.6 µM with HT-29 [5].
As to `COc1cc2cc(NC(C)=O)c(=O)oc2cc1OCC(=O)Nc1ccc(C)cc1`, the T/C in the experiment on MCF7 [12] and in the experiment on MDA-MB-231 [13] was less than 50% each time. The IC50 in the experiment on MCF7 [3] was 19 µM; with MDA-MB-231 [4] it was 13.9 µM; with HT-29 [5] it was more than 20 µM.
As to `COc1cc2cc(NC(C)=O)c(=O)oc2cc1OCC(=O)Nc1ccc(Cl)cc1`, the result in the experiment on MCF7 [3], in the experiment with MDA-MB-231 [4] and with HT-29 [5] was Active.
For `COc1cc2cc(NC(C)=O)c(=O)oc2cc1OCC(=O)Nc1cccc(C(C)=O)c1`, the outcome in the experiment with MCF7 [3], in the experiment on MDA-MB-231 [4] and in the experiment with HT-29 [5] was Active.
Consider `COc1cc2ccc(=O)oc2cc1OCC(=O)Nc1ccc(Cl)cc1`, for which the T/C in the experiment with MCF7 [12] and in the experiment on MDA-MB-231 [13] was less than 50% throughout. In addition, the IC50 in the experiment on MCF7 [3] was 19.5 µM; in the experiment with MDA-MB-231 [4], 19.3 µM; with HT-29 [5], 18.1 µM.
In the case of `COc1cc2cc(NC(C)=O)c(=O)oc2cc1OCC(=O)Nc1ccc(F)cc1`, the result in the experiment with MCF7 [3], in the experiment on MDA-MB-231 [4] and with HT-29 [5] was Active.
As for `O=c1[nH]cc(F)c(=O)[nH]1` [FLUOROURACIL], the IC50 with MCF7 [3] stood at 4.7 µM.
Regarding `COc1cc2ccc(=O)oc2cc1OCC(=O)Nc1ccc(F)c(Cl)c1`, the T/C with MCF7 [12] and in the experiment on MDA-MB-231 [13] was less than 50% in each case. Moreover, the result with MCF7 [16] and in the experiment on MDA-MB-231 [17] was Active. Besides, the IC50 with MCF7 [3] was determined as 6.5 µM; in the experiment with MDA-MB-231 [4], 6.3 µM; in the experiment with HT-29 [5], 7.6 µM. The “Ratio IC50” value in the experiment with MCF7 [6], in the experiment on MDA-MB-231 [7] and in the experiment on HT-29 [8] was 12 in each case.
